In ChEMBL document CHEMBL5329156, “Discovery and development of novel substituted monohydrazides as potent antifungal agents” (RSC Med Chem, 2023):
Values after ≈ are worked out from the molar mass of the structure shown. Active and inactive are the calls of the source. The rule behind the calls is not given here.

Tests used:
Clavispora lusitaniae = assay: Antifungal activity against Clavispora lusitaniae AR Bank # 398 assessed as fungal growth inhibition by double dilution method; type: functional
Procedure, shortened: (§1)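 Broth microdilution after CLSI M27-A3/M38-A2 with minor changes. Single colony grown overnight in YPD at 35 °C, 200 rpm. Compound final range 0.06-31.3 µg/mL; incubated 48 h at 35 °C.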

Aspergillus fumigatus [1] = assay: Antifungal activity against Aspergillus fumigatus NRRL 6113 assessed as fungal growth inhibition by double dilution method; type: functional
Candida albicans [2] = assay: Antifungal activity against itraconazole/fluconazole resistant Candida albicans ATCC 90819 assessed as fungal growth inhibition by double dilution method; type: functional
Procedure, shortened: (§2)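 Broth microdilution after CLSI M27-A3/M38-A2 with minor modifications. A single colony was grown overnight in YPD at 35 °C with shaking at 200 rpm. Cells were mixed 1:1 with compound (final 0.06-31.3 µg/mL, from DMSO stocks) and incubated 48 h at 35 °C.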

[Candida] auris [3] = Antifungal activity against Candida auris AR Bank # 382 assessed as fungal growth inhibition by double dilution method; type: functional; settings: Candidozyma auris; procedure, shortened: as §1
Candida duobushaemulonii [4] = assay: Antifungal activity against Candida duobushaemulonii AR Bank # 394 assessed as fungal growth inhibition by double dilution method; type: functional; settings: Candidozyma duobushaemuli; procedure, shortened: as §1
Saccharomyces cerevisiae [5] = assay: Antifungal activity against Saccharomyces cerevisiae AR Bank # 400 assessed as fungal growth inhibition by double dilution method; type: functional; procedure, shortened: as §1
[Candida] auris [6] = Antifungal activity against Candida auris AR Bank # 390 assessed as fungal growth inhibition by double dilution method; type: functional; settings: Candidozyma auris; procedure, shortened: as §1
Pichia kudriavzevii [7] = assay: Antifungal activity against Pichia kudriavzevii AR Bank # 397 assessed as fungal growth inhibition by double dilution method; type: functional; procedure, shortened: as §1
[Candida] auris [8] = Antifungal activity against Candida auris AR Bank # 386 assessed as fungal growth inhibition by double dilution method; type: functional; settings: Candidozyma auris; procedure, shortened: as §1
Candida duobushaemulonii [9] = assay: Antifungal activity against Candida duobushaemulonii AR Bank # 392 assessed as fungal growth inhibition by double dilution method; type: functional; settings: Candidozyma duobushaemuli; procedure, shortened: as §1
Aspergillus nidulans = assay: Antifungal activity against Aspergillus nidulans ATCC 38163 assessed as fungal growth inhibition by double dilution method; type: functional
[Candida] auris [10] = Antifungal activity against Candida auris AR Bank # 384 assessed as fungal growth inhibition by double dilution method; type: functional; settings: Candidozyma auris; procedure, shortened: as §1
[Candida] auris [11] = Antifungal activity against Candida auris AR Bank # 388 assessed as fungal growth inhibition by double dilution method; type: functional; settings: Candidozyma auris; procedure, shortened: as §1
Candida albicans [12] = assay: Antibiofilm activity against Candida albicans ATCC 10231 assessed as reduction in biofilm production at 1.96 to 3.9 microg/ml by biofilm formation assay; type: functional, organism-based; settings: dose 1.96-3.9 µg/ml
Candida albicans [13] = assay: Antifungal activity against Candida albicans ATCC 10231 assessed as fungal growth inhibition by double dilution method; type: functional; procedure, shortened: as §1
[Candida] auris [14] = Antifungal activity against Candida auris AR Bank # 383 assessed as fungal growth inhibition by double dilution method; type: functional; settings: Candidozyma auris; procedure, shortened: as §1
Aspergillus fumigatus [15] = assay: Antifungal activity against Aspergillus fumigatus NRRL 163 assessed as fungal growth inhibition by double dilution method; type: functional
Aspergillus flavus = assay: Antifungal activity against Aspergillus flavus ATCC MYA-3631 assessed as fungal growth inhibition by double dilution method; type: functional
Candida albicans [16] = assay: Antifungal activity against itraconazole/fluconazole resistant Candida albicans ATCC MYA-1237 assessed as fungal growth inhibition by double dilution method; type: functional; procedure, shortened: as §2
[Candida] auris [17] = Antifungal activity against Candida auris AR Bank # 381 assessed as fungal growth inhibition by double dilution method; type: functional; settings: Candidozyma auris; procedure, shortened: as §1
Candida albicans [18] = assay: Antifungal activity against Candida albicans ATCC 64124 assessed as fungal growth inhibition by double dilution method; type: functional; procedure, shortened: as §2
Candida albicans [19] = assay: Antifungal activity against itraconazole/fluconazole susceptible Candida albicans ATCC MYA-2310 assessed as fungal growth inhibition by double dilution method; type: functional; procedure, shortened: as §2
Aspergillus fumigatus [20] = assay: Antifungal activity against Aspergillus fumigatus NRRL 5109 assessed as fungal growth inhibition by double dilution method; type: functional
Aspergillus terreus = assay: Antifungal activity against Aspergillus terreus ATCC MYA-3633 assessed as fungal growth inhibition by double dilution method; type: functional
Saccharomyces cerevisiae [21] = assay: Antifungal activity against Saccharomyces cerevisiae AR Bank # 399 assessed as fungal growth inhibition by double dilution method; type: functional; procedure, shortened: as §1
Candida albicans [22] = assay: Antifungal activity against itraconazole/fluconazole resistant Candida albicans ATCC MYA-1003 assessed as fungal growth inhibition by double dilution method; type: functional; procedure, shortened: as §2
Nakaseomyces glabratus [23] = assay: Antifungal activity against Candida glabrata ATCC 2001 assessed as fungal growth inhibition by double dilution method; type: functional; procedure, shortened: as §1
Pichia kudriavzevii [24] = assay: Antifungal activity against Pichia kudriavzevii ATCC 6258 assessed as fungal growth inhibition by double dilution method; type: functional; procedure, shortened: as §1
[Candida] auris [25] = Antifungal activity against Candida auris AR Bank # 389 assessed as fungal growth inhibition by double dilution method; type: functional; settings: Candidozyma auris; procedure, shortened: as §1
Nakaseomyces glabratus [26] = assay: Antifungal activity against Candida glabrata ATCC 22019 assessed as fungal growth inhibition by double dilution method; type: functional; procedure, shortened: as §1
[Candida] auris [27] = Antifungal activity against Candida auris AR Bank # 0390 assessed as fungal growth inhibition by double dilution method; type: functional; settings: Candidozyma auris; procedure, shortened: as §1
Candida duobushaemulonii [28] = assay: Antifungal activity against Candida duobushaemulonii AR Bank # 391 assessed as fungal growth inhibition by double dilution method; type: functional; settings: Candidozyma duobushaemuli; procedure, shortened: as §1
[Candida] auris [29] = Antifungal activity against Candida auris AR Bank # 0384 assessed as fungal growth inhibition by double dilution method; type: functional; settings: Candidozyma auris; procedure, shortened: as §1
[Candida] haemuloni [30] = Antifungal activity against Candida haemulonii AR Bank # 393 assessed as fungal growth inhibition by double dilution method; type: functional; settings: Candidozyma haemuli; procedure, shortened: as §1
Candida albicans [31] = assay: Antifungal activity against itraconazole/fluconazole susceptible Candida albicans ATCC MYA-2876 assessed as fungal growth inhibition by double dilution method; type: functional; procedure, shortened: as §2
[Candida] auris [32] = Antifungal activity against Candida auris AR Bank # 387 assessed as fungal growth inhibition by double dilution method; type: functional; settings: Candidozyma auris; procedure, shortened: as §1
Cryptococcus neoformans = assay: Antifungal activity against Cryptococcus neoformans ATCC MYA-895 assessed as fungal growth inhibition by double dilution method; type: functional; procedure, shortened: as §1
Kodamaea ohmeri = assay: Antifungal activity against Kodamaea ohmeri AR Bank # 396 assessed as fungal growth inhibition by double dilution method; type: functional; procedure, shortened: as §1
[Candida] haemuloni [33] = Antifungal activity against Candida haemulonii AR Bank # 395 assessed as fungal growth inhibition by double dilution method; type: functional; settings: Candidozyma haemuli; procedure, shortened: as §1
[Candida] auris [34] = Antifungal activity against Candida auris AR Bank # 385 assessed as fungal growth inhibition by double dilution method; type: functional; settings: Candidozyma auris; procedure, shortened: as §1

| SMILES | MIC (Clavispora lusitaniae) [µg/mL] | MIC (Aspergillus fumigatus [1]) [µg/mL] | MIC (Candida albicans [2]) [µg/mL] | MIC ([Candida] auris [3]) [µg/mL] | MIC (Candida duobushaemulonii [4]) [µg/mL] | MIC (Saccharomyces cerevisiae [5]) [µg/mL] | MIC ([Candida] auris [6]) [µg/mL] | MIC (Pichia kudriavzevii [7]) [µg/mL] | MIC ([Candida] auris [8]) [µg/mL] | MIC (Candida duobushaemulonii [9]) [µg/mL] | MIC (Aspergillus nidulans) [µg/mL] | MIC ([Candida] auris [10]) [µg/mL] | MIC ([Candida] auris [11]) [µg/mL] | Activity (Candida albicans [12]) | MIC (Candida albicans [13]) [µg/mL] | MIC ([Candida] auris [14]) [µg/mL] | MIC (Aspergillus fumigatus [15]) [µg/mL] | MIC (Aspergillus flavus) [µg/mL] | MIC (Candida albicans [16]) [µg/mL] | MIC ([Candida] auris [17]) [µg/mL] | other results |
| --- | --- | --- | --- | --- | --- | --- | --- | --- | --- | --- | --- | --- | --- | --- | --- | --- | --- | --- | --- | --- | --- |
| COc1cccc(NNC(=O)c2ccccn2)c1 | 1.95 (≈ 8.02 µM) | > 31.3 | 1.95 (≈ 8.02 µM) | 0.98 (≈ 4.03 µM) | 0.98 (≈ 4.03 µM) | 7.8 (≈ 32.1 µM) | 0.98 (≈ 4.03 µM) | 0.49 (≈ 2.01 µM) | 0.49 (≈ 2.01 µM) | 1.95 (≈ 8.02 µM) | 1.95 (≈ 8.02 µM) | 0.98 (≈ 4.03 µM) | 3.9 (≈ 16 µM) | Active | 0.24 (≈ 0.987 µM) | 0.98 (≈ 4.03 µM) | 7.8 (≈ 32.1 µM) | > 31.3 | 1.95 (≈ 8.02 µM) | 3.9 (≈ 16 µM) | MIC (Candida albicans [18]): 0.98 µg/mL (≈ 4.03 µM); MIC (Candida albicans [19]): 1.95 µg/mL (≈ 8.02 µM); MIC (Aspergillus fumigatus [20]): 3.9 µg/mL (≈ 16 µM); MIC (Aspergillus terreus): 3.9 µg/mL (≈ 16 µM); MIC (Saccharomyces cerevisiae [21]): 7.8 µg/mL (≈ 32.1 µM); MIC (Candida albicans [22]): 0.98 µg/mL (≈ 4.03 µM); MIC (Nakaseomyces glabratus [23]): 15.6 µg/mL (≈ 64.1 µM); MIC (Pichia kudriavzevii [24]): 0.49 µg/mL (≈ 2.01 µM); MIC ([Candida] auris [25]): 0.49 µg/mL (≈ 2.01 µM); MIC (Nakaseomyces glabratus [26]): 3.9 µg/mL (≈ 16 µM); MIC ([Candida] auris [27]): 0.98 µg/mL (≈ 4.03 µM); MIC (Candida duobushaemulonii [28]): 1.95 µg/mL (≈ 8.02 µM); MIC ([Candida] auris [29]): 0.98 µg/mL (≈ 4.03 µM); MIC ([Candida] haemuloni [30]): 0.49 µg/mL (≈ 2.01 µM); MIC (Candida albicans [31]): 0.98 µg/mL (≈ 4.03 µM); MIC ([Candida] auris [32]): 0.49 µg/mL (≈ 2.01 µM); MIC (Cryptococcus neoformans): 0.24 µg/mL (≈ 0.987 µM); MIC (Kodamaea ohmeri): 0.49 µg/mL (≈ 2.01 µM); MIC ([Candida] haemuloni [33]): 0.49 µg/mL (≈ 2.01 µM); MIC ([Candida] auris [34]): 3.9 µg/mL (≈ 16 µM) |
| O=C(NNc1cc(F)ccc1F)c1ccccn1 | 0.49 (≈ 1.97 µM) | > 31.3 | 0.98 (≈ 3.93 µM) | 0.24 (≈ 0.963 µM) | 0.24 (≈ 0.963 µM) | 1.95 (≈ 7.82 µM) | 0.98 (≈ 3.93 µM) | 0.24 (≈ 0.963 µM) | 0.12 (≈ 0.482 µM) | 0.24 (≈ 0.963 µM) | 0.49 (≈ 1.97 µM) | 1.95 (≈ 7.82 µM) | 0.49 (≈ 1.97 µM) | inactive | 0.12 (≈ 0.482 µM) | 0.49 (≈ 1.97 µM) | > 31.3 | 3.9 (≈ 15.6 µM) | 1.95 (≈ 7.82 µM) | 1.95 (≈ 7.82 µM) | MIC (Candida albicans [18]): 1.95 µg/mL (≈ 7.82 µM); MIC (Candida albicans [19]): 1.95 µg/mL (≈ 7.82 µM); MIC (Aspergillus fumigatus [20]): 15.6 µg/mL (≈ 62.6 µM); MIC (Aspergillus terreus): 0.98 µg/mL (≈ 3.93 µM); MIC (Saccharomyces cerevisiae [21]): 1.95 µg/mL (≈ 7.82 µM); MIC (Candida albicans [22]): 0.98 µg/mL (≈ 3.93 µM); MIC (Nakaseomyces glabratus [23]): 3.9 µg/mL (≈ 15.6 µM); MIC (Pichia kudriavzevii [24]): 0.24 µg/mL (≈ 0.963 µM); MIC ([Candida] auris [25]): 0.49 µg/mL (≈ 1.97 µM); MIC (Nakaseomyces glabratus [26]): 3.9 µg/mL (≈ 15.6 µM); MIC ([Candida] auris [27]): 0.98 µg/mL (≈ 3.93 µM); MIC (Candida duobushaemulonii [28]): 0.49 µg/mL (≈ 1.97 µM); MIC ([Candida] auris [29]): 0.24 µg/mL (≈ 0.963 µM); MIC ([Candida] haemuloni [30]): 0.98 µg/mL (≈ 3.93 µM); MIC (Candida albicans [31]): 3.9 µg/mL (≈ 15.6 µM); MIC ([Candida] auris [32]): 0.49 µg/mL (≈ 1.97 µM); MIC (Cryptococcus neoformans): 0.49 µg/mL (≈ 1.97 µM); MIC (Kodamaea ohmeri): 0.12 µg/mL (≈ 0.482 µM); MIC ([Candida] haemuloni [33]): 0.24 µg/mL (≈ 0.963 µM); MIC ([Candida] auris [34]): 0.49 µg/mL (≈ 1.97 µM) |
